What was measured:
[1] = AUC (0 to t) in […] mouse at 200 mg/kg, po after 24 hrs by LC/MS/MS analysis; assay type: ADME, organism-based; design: time < 24 hr, dose 200 mg/kg, route oral; details: plasma
[2] = AUC (infinity) in Crlj:CD rat at 10 mg/kg, po; assay type: ADME, organism-based; design: time infinity, dose 10 mg/kg, route oral; details: plasma
In short: (§1)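 The sodium salt was dosed iv and po: mouse 10/20 mg/kg, rat 5.0/10 mg/kg, monkey 2.5/5.0 mg/kg. Vehicle was 5% DMSO/5% Cremophor EL/15% PEG400/15% HPCD/60% water. AUCinf was taken after po dosing; t1/2 was taken after iv dosing.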

[3] = Oral bioavailability in Crlj:CD rat at 10 mg/kg; assay type: ADME, organism-based; details: in vivo
In short: (§2)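 Single intravenous and oral doses given as the sodium salt in 5% DMSO/5% Cremophor EL/15% PEG400/15% HPCD/60% water. The iv/po doses were 10/20 mg/kg in mouse, 5.0/10 mg/kg in rat and 2.5/5.0 mg/kg in monkey. Oral AUCinf, iv t1/2 and clearance were also reported.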

[4] = Oral bioavailability in BALB-nu/nu mouse at 20 mg/kg; assay type: ADME, organism-based; details: in vivo; in short: as §2
[5] = AUC (infinity) in cynomolgus monkey at 5 mg/kg, po; assay type: ADME, organism-based, Macaca fascicularis; design: time infinity, dose 5 mg/kg, route oral; details: plasma; in short: as §1
[6] = AUC (infinity) in BALB-nu/nu mouse at 20 mg/kg, po; assay type: ADME, organism-based; design: time infinity, dose 20 mg/kg, route oral; details: plasma; in short: as §1
[7] = Oral bioavailability in cynomolgus monkey at 5 mg/kg; assay type: ADME, organism-based, Macaca fascicularis; details: in vivo; in short: as §2
[8] = AUC (0 to t) in […] mouse at 100 mg/kg, po after 24 hrs by LC/MS/MS analysis; assay type: ADME, organism-based; design: time < 24 hr, dose 100 mg/kg, route oral; details: plasma
[9] = Oral bioavailability in […] mouse at 100 mg/kg after 24 hrs by LC/MS/MS analysis; assay type: ADME, organism-based; details: in vivo
In short: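 Mouse 24-h exposure study with oral dosing at 100 mg/kg of the free form (not sodium salt). Formulated as a solution of 5% DMSO, 5% Cremophor EL, 15% PEG400, 15% HPCD and 60% water.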

[10] = AUC (0 to t) in […] mouse at 50 mg/kg, po after 24 hrs by LC/MS/MS analysis; assay type: ADME, organism-based; design: time < 24 hr, dose 50 mg/kg, route oral; details: plasma
[11] = test system: Mus musculus; experiment: AUC (0 to t) in […] mouse assessed as dimethylcarbamic acid 6-chloro-4-methyl-2-oxo-3-[3-(sulfamoylamino)benzyl]-2H-chromen-7-yl ester level at 200 mg/kg, po after 24 hrs by LC/MS/MS analysis; assay type: ADME, organism-based, Plasma; design: time < 24 hr, dose 200 mg/kg, route oral; details: in vivo

Row | Structure (SMILES) | AUC(0-t) at 24 h [1] [µM·h] | AUC(0-t) at 24 h [8] [µM·h] | other results
1 | Cc1c(Cc2cccc(NS(N)(=O)=O)c2)c(=O)oc2cc(OC(=O)N(C)C)c(Cl)cc12 | 70 |  | 
2 | Cc1c(Cc2cccc(NS(N)(=O)=O)c2F)c(=O)oc2cc(OC(=O)N(C)C)c(F)cc12 |  |  | AUC(0-inf) [2]: 6 µM·h; bioavailability [3]: 62%; bioavailability [4]: 51%; AUC(0-inf) [5]: 2.2 µM·h; AUC(0-inf) [6]: 26 µM·h; bioavailability [7]: 30%
3 | Cc1c(Cc2cccc(NS(=O)(=O)NCCC#N)c2)c(=O)oc2cc(OC(=O)N(C)C)c(Cl)cc12 | 25 |  | 
4 | Cc1c(Cc2cccc(NS(=O)(=O)NCCO)c2)c(=O)oc2cc(OC(=O)N(C)C)c(Cl)cc12 | 14 |  | 
5 | Cc1c(Cc2cccc(NS(=O)(=O)NCC(F)(F)F)c2)c(=O)oc2cc(OC(=O)N(C)C)c(Cl)cc12 |  | 26 | 
6 | CNS(=O)(=O)[N-]c1cccc(Cc2c(C)c3cc(Cl)c(OC(=O)N(C)C)cc3oc2=O)c1.[Na+] |  | 51 | bioavailability [9]: 31%
7 | Cc1c(Cc2cccc(N)c2)c(=O)oc2cc(OC(=O)N(C)C)c(Cl)cc12 | 29 |  | 
8 | Cc1c(Cc2cccc(NS(C)(=O)=O)c2)c(=O)oc2cc(OC(=O)N(C)C)c(Cl)cc12 |  | 41 | 
9 | CNS(=O)(=O)Nc1cccc(Cc2c(C)c3cc(Cl)c(OC(=O)N(C)C)cc3oc2=O)c1 |  | 17 | bioavailability [9]: 10%; bioavailability [7]: < 5%
10 | CCS(=O)(=O)Nc1cccc(Cc2c(C)c3cc(Cl)c(OC(=O)N(C)C)cc3oc2=O)c1 |  | 30 | 
11 | Cc1c(Cc2cccc(NS(=O)(=O)N(C)C)c2)c(=O)oc2cc(OC(=O)N(C)C)c(Cl)cc12 |  |  | AUC(0-t) at 24 h [10]: 3 µM·h
12 | CONS(=O)(=O)Nc1cccc(Cc2c(C)c3cc(Cl)c(OC(=O)N(C)C)cc3oc2=O)c1 |  | 62 | 
13 | COCCNS(=O)(=O)Nc1cccc(Cc2c(C)c3cc(Cl)c(OC(=O)N(C)C)cc3oc2=O)c1 | 9 |  | AUCt [11]: 14 µM·h

Source: ChEMBL document CHEMBL3085763, “The sulfamide moiety affords higher inhibitory activity and oral bioavailability to a series of coumarin dual selective RAF/MEK inhibitors” (Bioorg Med Chem Lett, 2013)
